The values below come from paper PMC12392337 (Archives of toxicology, 2022).

Molecules are shown by their SMILES. Like-named read-outs stand apart in the source and are kept apart here. Bounds are passed on as bounds.

Data set [1] has as its system CYP2A6-expressing TK6 cells. As to the kind of experiment: Cell cycle analysis. The settings on record: 24 h; for percentage of cells in G2/M phase: vehicle controls 21.6%. The class given is cell-based, human.
For data set [2], the system named is TK6 cells expressing CYP2E1. The data set can be described thus: In vitro micronucleus assay. The class given is cell-based, human. The following applies: without S9; positive control NDMA at 10 μM.
The subject of data set [3] is CYP2A6-expressing TK6 cells. As to the kind of experiment: MultiFlow DNA damage assay, γH2A.X formation. It counts as cell-based, human. The settings on record: for BMD50 for γH2A.X induction: Bayesian benchmark dose modeling, model-averaged, CES 0.5, 24-h treatment.
A further data set relates to bacteria. The following applies: cited from earlier work.
The subject of data set [4] is TK6 cells transduced with CYP2A6, 1A1, 2E1, and 3A4. As to the kind of experiment: NDBA level in cell culture medium by UPLC-MS/MS. The settings on record: 12.5 μM, 24 h; CYP2A6, 1A1, 2E1, and 3A4 expressed in TK6 cells. It counts as in vitro ADME, human. In a few lines:
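Cells were incubated 24 h with 12.5 μM test compound; wild-type cells in medium with rat or hamster S9 served as a metabolism reference. Medium was protein-precipitated with acetonitrile, centrifuged 12,000 × g for 5 min and run on C18 UPLC at 40 °C with a water/acetonitrile gradient (0.1% formic acid). Detection was ESI+ MRM at m/z 159.1 > 57.3 (LOD 6.8 nM), expressed relative to wild-type-cell medium (100%).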

In data set [5] the test system is TK6 cells expressing CYP2A6. The data set can be described thus: TK and HPRT gene mutation test. It counts as cell-based, human. The following applies: Supplementary Table 1.
In data set [6] the test system is TK6 cells expressing CYP3A4. As to the kind of experiment: In vitro micronucleus assay. It counts as cell-based, human. The following applies: without S9; positive control lasiocarpine at 0.5 μM.
Data set [7] has as its system TK6 cells expressing CYP1A1. The data set can be described thus: In vitro micronucleus assay. The class given is cell-based, human. The following applies: without S9; positive control B(a)P at 1 μM.
The test system of data set [8] is human HepG2 cells overexpressing CYP2A6. The data set can be described thus: MN assay in HepG2 cells. It counts as cell-based. The following applies: Supplementary Fig. 1.
Data set [9] concerns CYP2A6-expressing TK6 cells. The data set can be described thus: In vitro micronucleus assay. The class given is cell-based, human. The following applies: for %MN response (in words): NDIPA and NDBA at concentrations up to 1 mM; for BMD50 for MN frequency: Bayesian benchmark dose modeling, model-averaged, CES 0.5, 24-h treatment; for genotoxic potency relative to NMPA (BMD50 estimates, both endpoints): MN and γH2A.X BMD50 in CYP2A6-expressing TK6 cells, fold weaker than NMPA.

Data set [10] deals with CYP2A6-expressing TK6 cells. As to the kind of experiment: Relative cytotoxicity. It counts as cell-based, human. The settings on record: for cytotoxicity at the highest concentration tested: 24 h, data not shown.
The subject of data set [11] is CYP2A6-expressing TK6 cells. As to the kind of experiment: MultiFlow DNA damage assay, nuclear P53. It counts as cell-based, human. The settings on record: 24 h; for nuclear P53 response (in words): concentrations studied; for increase in nuclear P53 vs vehicle control: 100 μM.
The next data set has as its system TK6 cells. The data set can be described thus: NDBA distribution between medium and cell lysate by UPLC-MS/MS. The class given is in vitro ADME, human. The following applies: Supplementary Fig. 2.
In data set [12] the test system is Salmonella typhimurium expressing human CYP2A6. The following applies: cited from earlier work.
The subject of another data set is rats. The settings on record: cited from earlier work.
The subject of a further data set is wild-type TK6 cells. The data set can be described thus: MultiFlow DNA damage assay, γH2A.X formation. The class given is cell-based, human. The settings on record: positive control at 25 and 50 ng/ml.
The conditions of data set [13]: 20 °C; no reference given; cited from earlier work.
For data set [14], the system named is Chinese hamster V79 cells. The following applies: exogenous microsomal activation system; ref Kuroki et al. 1977; cited from earlier work.

Take `CCCCN(CCCC)N=O` [NDBA, N-nitrosodibutylamine]: in [1] (1 mM), the “G2/M phase cell cycle arrest (in words)” value is on record as “did not cause G2/M phase cell cycle arrest”, the “percentage of cells in G2/M phase (in words)” value is “decreased” and the “percentage of cells in the sub-G1 phase (in words)” value is given as “significantly increased”. Further, the “MN formation (in words)” value in [2] is “no effect”. In addition, in data set [3], the “BMD50 for γH2A.X induction” value is “could not be estimated”. The Ames test result in the data set with bacteria (ref Bonfanti et al. 1990) is recorded as “positive”. In addition, in the data set on bacteria (with metabolic activation by rodent S9, ref Inami et al. 2009), the Ames test result is “positive”. Moreover, in [4], the “metabolism of NDBA (amount in medium vs wild-type TK6 cells)” value is on record as “did not efficiently metabolize NDBA”. The “TK or HPRT gene mutations (in words)” value in data set [5] is listed as “did not induce TK or HPRT gene mutations”. Also, in [6], the “MN formation (in words)” value was “no effect”. In [7], the “MN formation (in words)” value is “no effect”. Moreover, the “%MN frequencies (in words)” value in data set [8] is listed as “did not increase %MN frequencies”. The “%MN response (in words)” value in data set [9] (24 h) is given as “did not cause any significant increase”. Also, in data set [9], the “BMD50 for MN frequency” value is “could not be estimated”. The relative nuclei count in data set [10] (1 mM, CYP2A6-expressing TK6 cells) is 50%. In addition, the “nuclear P53 response (in words)” value in data set [11] is on record as “did not cause an increase”. Besides, in the data set on TK6 cells, the “NDBA in the cell culture medium (in words)” value is reported as “most of the NDBA remains in the cell culture medium” and the “amount of NDBA in the cell lysate (in words)” value is “only a very limited amount of NDBA is found in the cell lysate”. For the same compound, in [12] (ref Fujita and Kamataki 2001), the “mutagenicity in the Ames test with metabolic activation by CYP2A6 or CYP1A1” value is given as “mutagenic”.
`CC(C)N(N=O)C(C)C` [NDIPA, N-nitrosodiisopropylamine]: the “BMD50 for γH2A.X induction” value in data set [3] is “could not be estimated”. The “%MN response (in words)” value in data set [9] (24 h) was “did not cause any significant increase”. The “BMD50 for MN frequency” value in [9] was “could not be estimated”. For the same compound, the cytotoxicity entry in data set [10] (concentrations up to 1 mM, cell line not given) is recorded as “not cytotoxic”. The “nuclear P53 response (in words)” value in [11] was “did not cause an increase”. Moreover, the “mean tumor induction period” value in the data set on rats (25 mg/kg dosing group, ref Lijinsky and Taylor 1979) was 770 days; in the data set on rats (50 mg/kg dosing group, ref Lijinsky and Taylor 1979) it was 430 days. For the same compound, in the data set on rats (Sprague–Dawley rats, ref Lijinsky and Taylor 1979), the carcinogenicity entry is reported as “weak carcinogen”.
Regarding `CO[C@@]12[C@H](COC(N)=O)C3=C(C(=O)C(C)=C(N)C3=O)N1C[C@@H]1N[C@@H]12` [mitomycin C, reference compound], the “γH2A.X response (in words)” value is listed as “robust increase” in data set [3] (positive control at 25 and 50 ng/ml); “robust increase” in the data set with wild-type TK6 cells.
Regarding `C/C=C(/C)C(=O)O[C@H]1CCN2CC=C(COC(=O)[C@@](O)([C@H](C)OC)C(C)(C)O)[C@H]12` [lasiocarpine, Lasiocarpine, reference compound], the “MN formation (in words)” value in data set [6] is “significant increases in MN formation”.
Regarding `CN(CCCC(=O)O)N=O` [NMBA, N-nitroso-N-methyl-4-aminobutanoic acid], in [1] (400 μM), the “percentage of cells in G2/M phase” value was 24.3%. Also, in data set [1], the “G2/M phase cell cycle arrest (in words)” value was “resulted in G2/M phase cell cycle arrest” and the “percentage of cells in S phase (in words)” value is on record as “concurrent decrease”. The “concentration producing increased γH2A.X signals” value in data set [3] (24 h, increased signals only above this concentration) is on record as “above 100 μM”. The “%MN response (in words)” value in data set [9] (24 h) is listed as “concentration-dependent increases”. Moreover, the “genotoxic potency relative to NMPA (BMD50 estimates, both endpoints)” value (“genotoxic potency relative to NMPA” below) in data set [9] was “more than 100 fold”. Further, the “cytotoxicity at the highest concentration tested” value in [10] (CYP2A6-expressing TK6 cells) is 15–30%. For the same compound, the “nuclear P53 response (in words)” value in data set [11] was “did not cause an increase”. The carcinogenicity entry in the data set on rats (rats, large doses in drinking water, ref Lijinsky et al. 1983) is reported as “caused only bladder cancer”.
Turning to `CCN(N=O)C(C)C` [NEIPA, N-nitrosoethylisopropylamine], the “percentage of cells in G2/M phase” value in data set [1] (100 μM) worked out at 27.0%. In data set [1], the “G2/M phase cell cycle arrest (in words)” value was “resulted in G2/M phase cell cycle arrest” and the “percentage of cells in S phase (in words)” value was “concurrent decrease”. In data set [3] (24 h treatment with nitrosamine), the “γH2A.X response (in words)” value is given as “concentration-dependent increase”. The “increase in %MN” value in [9] (100 μM, 24 h) is reported as 3.6 fold. Further, the “%MN response (in words)” value in data set [9] (24 h) is “concentration-dependent increases”. The “genotoxic potency relative to NMPA” value in data set [9] was “more than tenfold less genotoxic”. The “cytotoxicity at the highest concentration tested” value in [10] (CYP2A6-expressing TK6 cells) is recorded as 15–30%. In addition, in data set [11], the “increase in nuclear P53 vs vehicle control” value worked out at 1.5 fold, the “lowest observed adverse effect level (LOAEL) for nuclear P53 increase” value came out at 12.5 µM and the “nuclear P53 response (in words)” value is “concentration-dependent increases”.
For `CCN(CC)N=O` [NDEA, N-nitrosodiethylamine], the “percentage of cells in G2/M phase” value in [1] (100 μM) amounted to 25.1%. In data set [1], the “G2/M phase cell cycle arrest (in words)” value is recorded as “resulted in G2/M phase cell cycle arrest” and the “percentage of cells in S phase (in words)” value is recorded as “concurrent decrease”. In addition, the “γH2A.X increase over control” value in [3] (6.25 μM (lowest concentration tested), 24 h) was 1.5 fold. Moreover, in data set [3] (100 μM, 24 h), the “γH2A.X fluorescence signal increase over the controls” value was determined as 2.7 fold. The Ames test result with bacteria (ref Aiub et al. 2003) is on record as “positive”. In addition, the “increase in %MN” value in [9] (100 μM, 24 h) worked out at 2.6 fold. Moreover, the “%MN response (in words)” value in [9] (24 h) is “concentration-dependent increases”. Besides, the “genotoxic potency relative to NMPA” value in data set [9] is “more than tenfold less genotoxic”. For the same compound, the “cytotoxicity at the highest concentration tested” value in data set [10] (CYP2A6-expressing TK6 cells) is on record as 15–30%. In addition, in [11], the “increase in nuclear P53 vs vehicle control” value came to 1.7 fold, the “lowest observed adverse effect level (LOAEL) for nuclear P53 increase” value was found to be 25 µM and the “nuclear P53 response (in words)” value was “concentration-dependent increases”.
Regarding `CN(C)N=O` [NDMA, N-nitrosodimethylamine, reference compound], in data set [2], the “MN formation (in words)” value is “significant increases in MN formation”. Further, in [13], the vapor pressure is more than 1 mm Hg. The Ames test result in the data set with bacteria (ref Aiub et al. 2003) is given as “positive”.
As for `CN(N=O)c1ccccc1` [NMPA, N-nitrosomethylphenylamine], the “percentage of cells in G2/M phase” value in data set [1] (10 μM) is 32.9%. Further, in [1], the “G2/M phase cell cycle arrest (in words)” value is “resulted in G2/M phase cell cycle arrest” and the “percentage of cells in S phase (in words)” value is “concurrent decrease”. The “mutagenicity in V79 cells” value in [14] is “not mutagenic”. Also, the “γH2A.X increase over control” value in data set [3] (0.625 μM, 24 h) amounted to 1.3 fold. Also, the “BMD50 for γH2A.X induction” value in data set [3] is 1.1 µM. Moreover, the vapor pressure in [13] is more than 1 mm Hg. Also, the “mutagenicity in a standard Ames test” value with bacteria (ref Koepke et al. 1990) is “not mutagenic”. In addition, the “increase in %MN” value in data set [9] (2.5 μM, 24 h) turned out to be 2.0 fold. The “%MN in treated cells relative to controls” value in data set [9] (10 μM (highest concentration tested), 24 h) was found to be 2.8 fold. Besides, the “%MN response (in words)” value in data set [9] (24 h) is recorded as “concentration-dependent increases”. Also, in data set [9], the “BMD50 for MN frequency” value came to 2.2 µM. For the same compound, the “cytotoxicity at the highest concentration tested” value in data set [10] (CYP2A6-expressing TK6 cells) is recorded as 15–30%. In addition, in data set [11], the “lowest observed adverse effect level (LOAEL) for nuclear P53 increase” value stood at 1.25 µM and the “nuclear P53 response (in words)” value was “concentration-dependent increases”. The “mutagenicity in Salmonella typhimurium expressing human CYP2A6” value in data set [12] (ref Kushida et al. 2000) was “mutagenic”. Moreover, in the data set on rats (rats, ref Kroeger-Koepke et al. 1983), the carcinogenicity result is reported as “potent esophageal carcinogen”.
